Bioassay records from PubChem BioAssay.
Most compounds without a hit are left out; they make up all but 2.9% or so of the library.
Efflux pump inh = inhibitors of Candida efflux pumps in yeast, primary screen, S. cerevisiae, Nile Red, multiplex | S. cerevisiae Candida pump triplex | inhibition, % at 10 µM | hit rate 0.44% among 330,000 | AID 485275, 2010;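 active = plate passing quality check with inhibition over a set limit, or well fluorescence over plate mean plus 4 SD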;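 note: Nile Red retained in pooled yeast measured as flow cytometry median fluorescence; 0% = buffer negative control and 100% = Enniatin B positive control; higher means more Nile Red kept so more efflux inhibition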
GalR3 antag = GalR3 antagonists in HEK293 cells, primary screen, cell-based, fluorescence readout; Galanin receptor type 3 (Homo sapiens), O60755; hit rate 0.44% among 360,000; AID 651719, 2012; HEK293 GalR3-CNG cAMP membrane potential fluorescence; galR3 body fused to GalR1 C-terminus; inhibition, % at 3 µM;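 active = inhibition above the screen-wide average plus 3 SD, cut at about 13% in these data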;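 note: forskolin and galanin both at EC90 stimulate the cells; cAMP rise reported by CNG channel membrane potential dye signal; 0% = forskolin plus galanin with DMSO and 100% = forskolin alone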
Target sequence (O60755 1-299 limits assumed): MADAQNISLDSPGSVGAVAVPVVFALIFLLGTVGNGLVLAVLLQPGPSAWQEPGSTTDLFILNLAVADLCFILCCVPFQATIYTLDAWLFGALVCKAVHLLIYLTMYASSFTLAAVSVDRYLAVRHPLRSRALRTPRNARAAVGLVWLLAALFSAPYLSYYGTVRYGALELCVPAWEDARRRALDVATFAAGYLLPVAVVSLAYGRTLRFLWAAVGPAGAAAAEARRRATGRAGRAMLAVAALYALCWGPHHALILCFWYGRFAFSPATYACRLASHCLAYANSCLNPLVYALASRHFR
Calb FLC = C. albicans growth inhibition with fluconazole, primary screen, CaCi-2 strain, Alamar Blue fluorescence. AID 1979, 2009. hit rate 0.57% among 300,000. C. albicans CaCi-2 (fluconazole-resistant clinical isolate) + fluconazole, 48 h. growth inhibition, % (concentration not given with the values);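 active = growth inhibition above about 58% in most replicates, limit read from the data, passing the limit was not always enough; inconclusive = exactly half the replicates above a set limit; inactive = most replicates below a set limit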;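 note: all wells also contain fluconazole at 8 µg/ml as a sub-toxic cotreatment; 0% = median of DMSO wells and 100% = median of geldanamycin control wells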
MC4R antagonist = MC4R antagonists of cAMP signaling, primary screen, cell-based, TR-FRET, antagonist arm of biased-ligand search. MC4R-expressing cells, MTII-stimulated cAMP, LANCE TR-FRET. inhibition, % at 6.5 µM. hit rate 0.48% among 360,000. AID 540295, 2011;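 active = inhibition above its plate's cutoff, the mean of tested wells on that plate plus 3 SD, cut at about 29% in these data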;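 note: 0% = Melanotan II alone and 100% = Melanotan II plus saturating MCL0020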
Target sequence (P32245 whole entry, looked up): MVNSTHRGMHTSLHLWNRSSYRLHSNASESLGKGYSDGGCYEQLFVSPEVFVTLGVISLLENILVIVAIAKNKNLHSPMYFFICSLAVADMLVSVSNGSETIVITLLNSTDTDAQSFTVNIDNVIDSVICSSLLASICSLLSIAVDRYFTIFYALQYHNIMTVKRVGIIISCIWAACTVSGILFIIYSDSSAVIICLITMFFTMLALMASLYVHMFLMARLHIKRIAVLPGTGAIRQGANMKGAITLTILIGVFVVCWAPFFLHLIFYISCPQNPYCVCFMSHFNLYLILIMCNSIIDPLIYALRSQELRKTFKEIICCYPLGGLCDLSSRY
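material = U2OS cells stably expressing human melanocortin 4 receptor (MC4R) | also added = Melanotan II challenge | dosing = single nominal compound dose of 6.5 µM | detection = TR-FRET with Eu-cAMP and labeled anti-cAMP, 671 nm | replication = singlicate | timing = compound 30 min, challenge 1 h, detection 1 h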
TAG inh = inhibitors of triacylglycerol accumulation, primary screen, cell-based, uHTS, fluorescence, H9c2; hit rate 0.66% among 230,000; AID 651582, 2012; inhibition, % at 12.5 µM; H9c2 cells, Nile Red lipid (TAG) fluorescence; cells loaded with 200 µM oleic acid;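 active = pattern-corrected inhibition of lipid staining of at least 50% with the nuclear-stain viability signal not falling by more than 50%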;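 note: 0% = DMSO wells and 100% = triacsin C control wells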
MC4R barr agon = MC4R agonists recruiting beta-arrestin, primary screen, cell-based, luminescence, agonist arm of biased-ligand search; activation, % at 8.9 µM; U2OS MC4R beta-arrestin complementation; percent of melanotan II response, DMSO zero; hit rate 0.98% among 360,000; Melanocortin receptor 4 (Homo sapiens), P32245; AID 540308, 2011;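 active = activation above a per-plate cutoff, the mean activation of sample wells on that plate plus 3 SD, cut at about 8% in these data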
MC4R barr ag = MC4R beta-arrestin agonists, retest, confirmation, cell-based, luminescence, U2OS. hit rate 31% among 2,400. U2OS MC4R beta-arrestin recruitment; scaled DMSO 0%, Melanotan II 100%. shares compounds with MC4R barr agon. activation, % at 8.9 µM;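 active = mean activation across replicates above the hit cutoff set in the earlier primary screen, cut at about 8% in these data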
MOR-DOR barr ag = agonists of MOR-DOR heterodimerization, counter-screen for MC4R biased agonist project, cell-based, luminescence. AID 602194, 2012. U2OS PathHunter beta-arrestin, beta-gal luminescence; percent of deltorphin B response, DMSO zero. hit rate 5.8% among 2,400. activation, % at 9.2 µM. shares compounds with MC4R barr agon;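 active = mean activation across replicates exceeds the hit threshold derived in the earlier primary screen, cut at about 18% in these data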;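 note: 100% = deltorphin B at 0.9 µM final and 0% = DMSO alone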
* = called active by the depositor; ? = inconclusive; / = not tested or not shown.

SMILES	Efflux pump inh	GalR3 antag	Calb FLC	MC4R antagonist	TAG inh	MC4R barr agon	MC4R barr ag	MOR-DOR barr ag
CCCCNS(=O)(=O)c1ccc(NC(=O)C2c3ccccc3Oc3ccccc32)cc1	-0.2	-3.4	-17.2	2.8	/	13.4*	12.8*	5.8
CC(=O)Nc1cc(-c2ccccc2)cn2c(-c3ccc(F)c(Cl)c3)cnc12	/	-5.1	/	-3.4	-4.6	22.0*	20.8*	4.0
CC1(C(=O)NS(=O)(=O)Cc2ccccc2)CCN1C(=O)Cc1ccccc1Cl (stereo not given)	/	-2.7	/	1.4	12.5	-1.5	/	/
Cc1ccc(OCCNC(=O)[C@H]2O[C@@H](n3cnc4c(N)ncnc43)[C@H](O)[C@@H]2O)cc1C	/	-2.0	/	/	/	/	/	/
COc1ccc(Sc2nc(-c3ccccc3)ncc2C(=O)O)cc1	0.0	-1.7	60.3	25.6	/	0.2	/	/
CCN(CC)C(=O)C1=C(C)N(Cc2ccc(OC)cc2)C(=O)C(CC(=O)NCc2cccs2)C1 (stereo not given)	/	-7.0	/	14.9	5.9	0.3	/	/
O=C(CSc1cccc[n+]1[O-])Nc1cc(S(=O)(=O)N2CCOCC2)ccc1N1CCOCC1	0.3	-2.1	21.5	14.9	/	-0.1	/	/
Cc1[nH]c2ccccc2c1/C=C/c1nc2ccccc2c(=O)n1-c1ccc([N+](=O)[O-])cc1	-0.1	-3.0	21.0	20.8	36.3	0.8	/	/
COc1ccc(-c2ccc(C#N)c(SCC(=O)NCCc3ccccc3)n2)cc1OC	0.1	/	/	19.4	/	11.6*	4.4	5.8
O=C(Nc1nc(-c2ccc(F)c(F)c2)cs1)c1ccc(OCC2CCCO2)cc1 (stereo not given)	-0.2	-6.9	-19.1	1.2	/	16.9*	2.9	28.0*
CCCC(=O)N1CCCC(c2cc(C(=O)NCc3cccnc3)no2)C1 (stereo not given)	/	-4.9	/	2.0	7.6	0.6	/	/
CCOc1ccc(/C=C/C(=O)N2CCOCC2)cc1OC	-0.1	-0.1	2.3	-9.6	/	0.5	/	/
CCc1cc2cccc(C)c2nc1SCC(=O)c1ccc(NC(C)=O)cc1	0.0	-6.5	-10.3	-6.0	/	10.3*	2.4	2.9
O=C(CCN1C(=O)/C(=C/C=C/c2ccccc2)SC1=S)Nc1cccnc1	-0.2	6.8	11.1	-7.3	-2.3	11.8*	32.4*	12.5
COc1ccc(-c2cc(C(=O)Nc3cnn(Cc4ccccc4C)c3)no2)cc1OC	-0.2	/	36.3	-1.5	/	11.9*	3.1	8.9
O=c1[nH]c(SCCOc2cccc3ccccc23)nc2ccccc12	0.0	-3.3	5.2	26.0	/	10.4*	-0.2	3.8
Cc1ccc(S(=O)(=O)N2CCCCC2C(=O)NCc2ccco2)cc1 (stereo not given)	0.1	-4.6	-4.0	6.5	-5.6	-0.1	/	/
CCOc1ccc(-c2nnn(CC(=O)Nc3cc(OC)cc(OC)c3)n2)cc1OCC	0.2	-3.9	-5.9	-1.9	/	11.1*	4.1	7.4
O=C(NC(=S)NCc1ccc(-c2nc3ccccc3s2)cc1)c1ccco1	-9.9	-3.0	2.5	-2.2	-13.4	28.1*	5.9	2.1
COCCN1C[C@@H](CO)O[C@@H](n2cnc3c(NC4CCCC4)ncnc32)C1	/	-8.4	/	4.2	-0.2	-0.3	/	/
COc1ccc2c(c1)CCc1c(C(=O)NCCc3ccc(OC)c(OC)c3)noc1-2	0.0	-4.5	-4.4	-7.2	/	20.3*	6.2	3.0
Cc1ccc(C(=O)Nc2nc(C(N)Cc3ccc(C(F)(F)F)cc3)cs2)cc1 (stereo not given)	/	-7.3	/	8.3	-1.3	10.8*	24.5*	10.8
COc1ccc2oc(C(=O)OCC(=O)NCc3ccccc3OC)c(C)c2c1	-0.1	-6.1	2.4	10.8	-6.1	21.0*	8.0	5.8
Cn1c2ccccc2c2cnn(CC(=O)Nc3ccc(F)cc3F)c(=O)c21	-0.1	-2.5	-0.5	-3.4	0.2	15.7*	1.4	3.2
CNS(=O)(=O)c1cccc(C(=O)OCC(=O)Nc2ccc(-c3nc4ccc(C)cc4s3)cc2)c1	0.0	/	7.1	7.5	7.8	15.6*	7.3	5.7
SMILES	Efflux pump inh	GalR3 antag	Calb FLC	MC4R antagonist	TAG inh	MC4R barr agon	MC4R barr ag	MOR-DOR barr ag
O=C1CSc2ccc(C(=O)Nc3cccc(S(=O)(=O)Nc4ccc(Br)cc4)c3)cc2N1	0.1	-2.6	-0.9	25.2	/	10.9*	3.0	4.2
C(=C\c1ccc2nncn2c1)/c1ccccc1	/	-6.1	/	-4.6	7.5	-1.5	/	/
COc1ccccc1NC(=O)c1oc2ccccc2c1NC(=O)C1CC1	-0.3	-1.1	4.0	12.5	/	10.1*	2.5	2.7
O=C(COC(=O)c1cc([N+](=O)[O-])ccc1NCc1ccccc1Cl)NCC(F)(F)F	0.0	-6.8	-4.6	2.0	/	12.7*	3.7	4.3
S=c1[nH]cc(-c2ccc(Cl)cc2)n1Cc1ccccc1	0.3	-0.2	-8.3	-1.9	-3.3	18.9*	2.6	10.6
CC(=O)N1CCN(c2ccc(N3CCN(C(C)=O)[C@H](C)C3)c(C)c2)[C@H](C)C1	/	-3.7	/	/	/	/	/	/
Fc1ccc(-c2nnsc2Sc2ccccn2)cc1	0.2	-1.5	-20.7	0.6	5.3	12.2*	-1.1	2.8
CC(C)(C)N(Cc1ccccc1)C(=O)COC(=O)c1ccc([N+](=O)[O-])o1	-0.1	-3.4	/	13.7	6.3	1.2	/	/
CCOC1=C2[C@@H](CN(S(=O)(=O)c3ccc(C)cc3)[C@H]2c2ccccc2F)[C@H]2C(=O)NC(=O)[C@H]2C1	/	-8.1	/	/	/	/	/	/
O=C(CSc1nc2ccc(NC(=O)CSc3nnnn3Cc3ccccc3)cc2s1)Nc1ccccc1	0.0	-1.3	-7.2	4.3	-7.9	11.5*	5.5	5.2
O=C(COC(=O)c1ccccc1NC(=O)c1ccco1)NCCC1=CCCCC1	0.0	1.8	-8.5	-1.2	-3.2	14.3*	2.0	4.4
Cc1ccsc1/C=N/NC(=O)c1ccc([N+](=O)[O-])cc1	0.0	-6.5	-16.2	-0.7	-1.4	-2.6	/	/
COC(=O)[C@@]12C[C@@H](CC(=O)NCc3cccs3)C(=O)N(Cc3ccco3)C1=CCC(C)(C)C2	/	-7.7	/	/	/	/	/	/
CCCN1C(=O)c2[nH]nc(-c3ccccc3)c2C1c1ccc(Br)cc1 (stereo not given)	/	-6.1	/	/	/	/	/	/
